In ChEMBL document CHEMBL4043283, “Discovery and Preclinical Development of IIIM-290, an Orally Active Potent Cyclin-Dependent Kinase Inhibitor” (J Med Chem, 2018):
In brackets after ≈: the same amount, converted by molar mass. Activity calls are given as the source filed them. The rule behind the calls is not given here.

Key:
[1] = tested on: HL-60; experiment: Growth inhibition of human HL60 cells after 48 hrs by MTT assay; format: functional; conditions: HL-60, 48 h
How it was run: (§1)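 Cancer cell lines sourced from the National Cancer Institute (USA). Cells kept in appropriate growth medium at 37 °C, 95% humidity, 5% CO2. Antiproliferation read by tetrazolium (MTT) assay. GI50 values were determined only for compounds selected after an initial single-concentration screen.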

[2] = Half life in monkey liver S9 fraction preincubated for 5 mins followed by NADPH addition measured after 30 mins by LC-MS/MS analysis; format: ADME, tissue-based, Macaca mulatta; conditions: rhesus monkey
[3] = Elimination half life in BALB/c mouse at 1 mg/kg, iv by LC-MS/MS analysis; format: ADME, organism-based; conditions: in vivo, read-out: beta t1/2 (converted)
[4] = tested on: Mus musculus; experiment: Toxicity in CD1 nude mouse xenografted with human HCT116 cells assessed as change in body weight at 25 to 50 mg/kg, po qd administered on day 10 to 25 post tumor inoculation; format: organism-based; conditions: in vivo
[5] = Half life in Sprague-Dawley rat at 30 mg/kg, po by LC-MS/MS analysis; format: ADME, organism-based; conditions: in vivo
[6] = Half life in monkey liver microsomes at 100 uM after 30 mins by LC-MS/MS analysis; format: ADME, Macaca mulatta, microsome; conditions: rhesus monkey
How it was run: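 Parent loss followed over time to give half-life, with NADPH as cofactor for microsomal phase I metabolism.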

[7] = Apparent permeability across apical to basolateral side in human Caco2 cells after 90 mins by LC-MS/MS analysis; format: ADME, cell-based; conditions: Caco-2
How it was run: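 Caco-2 monolayers were grown for 21 days. Test compound in HBSS containing 10 mM HEPES was added to the apical chamber, and samples were taken from both the apical and basolateral chambers.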

[8] = Cmax in BALB/c mouse at 10 mg/kg, po by LC-MS/MS analysis; format: ADME, organism-based; parameters: dose 10 mg/kg, route oral; conditions: in vivo
[9] = Thermodynamic equilibrium solubility of compound in PBS at pH 7.4 after 5 hrs by shake flask method; format: physicochemical; conditions: read-out: Therm_solubility
[10] = Ratio of Cmax in Sprague-Dawley rat at 30 mg/kg, po to GI50 for human MIAPaCa2 cells
[11] = tested on: Salmonella typhimurium; experiment: Mutagenicity in Salmonella typhimurium TA98 at 50 ug/plate in presence of liver S9 fraction by Ames test; format: toxicity; conditions: salmonella enterica subsp. enterica serovar typhimurium
[12] = tested on: MIA PaCa-2; experiment: Induction of apoptosis in human MIAPaCa2 cells at 1.5 uM after 24 hrs by propidium iodide staining-based flow cytometric method relative to control; format: functional
[13] = Pancreas to plasma partition coefficient, Kp of the compound in Sprague-Dawley rat at 30 mg/kg, po measured at 1 hr; format: ADME, organism-based; conditions: pancreas and plasma
[14] = tested on: Lung; experiment: Drug uptake in BALB/c mouse lung at 30 mg/kg, po after 8 hrs; format: ADME, organism-based; conditions: in vivo
[15] = molecular target: CDK2/Cyclin O (Homo sapiens, UniProt P22674+P24941); experiment: Inhibition of CDK2/cyclin O (unknown origin) after 30 mins in presence of [33P]-gamma-ATP by filter binding assay; format: protein-complex assay
[16] = tested on: MOLT-4; experiment: Growth inhibition of human MOLT4 cells after 48 hrs by MTT assay; format: functional; conditions: MOLT-4, 48 h; how it was run: as §1
[17] = Acute toxicity in po dosed Wistar rat assessed as mortality; format: organism-based; conditions: in vivo
[18] = tested on: A549; experiment: Growth inhibition of human A549 cells after 48 hrs by MTT assay; format: functional; conditions: A549, 48 h; how it was run: as §1
[19] = tested on: MOLT-4; experiment: Antitumor activity against human MOLT4 cells xenografted in CD1 nude mouse assessed as tumor growth inhibition at 25 mg/kg, po qd administered on day 10 to 25 post tumor inoculation; format: functional, organism-based
[20] = n-octanol-PBS distribution co-efficient, log D of compound at pH 7.4 by shake flask method; format: physicochemical
[21] = molecular target: Cytochrome P450 2C9 (Homo sapiens, UniProt P11712); experiment: Time-dependent inhibition of human CYP2C9 at 2 uM using fluorogenic substrate by fluorometric method; format: ADME
[22] = tested on: Mus musculus; experiment: Toxicity in CD1 nude mouse xenografted with human HCT116 cells assessed as mortality at 50 mg/kg, po qd administered on day 10 to 25 post tumor inoculation; format: organism-based; conditions: in vivo
[23] = Intrinsic clearance in rat liver microsomes assessed per mg of protein at 100 uM after 30 mins by LC-MS/MS analysis; format: ADME, microsome; conditions: read-out: CLH
[24] = Pancreas to plasma partition coefficient, Kp of the compound in BALB/c mouse at 30 mg/kg, po measured at 0.5 hrs; format: ADME, organism-based; conditions: pancreas and plasma
[25] = Tmax in Sprague-Dawley rat at 30 mg/kg, po by LC-MS/MS analysis; format: ADME, organism-based; conditions: in vivo
[26] = tested on: Mus musculus; experiment: Toxicity in CD1 nude mouse xenografted with human MOLT4 cells assessed as change in body weight at 25 to 75 mg/kg, po qd administered on day 10 to 25 post tumor inoculation; format: organism-based; conditions: in vivo
[27] = AUC (0 to t) in BALB/c mouse at 10 mg/kg, po by LC-MS/MS analysis; format: ADME, organism-based; conditions: in vivo
[28] = Half life in Sprague-Dawley rat at 10 mg/kg, po by LC-MS/MS analysis; format: ADME, organism-based; conditions: in vivo
[29] = Pancreas to plasma partition coefficient, Kp of the compound in Sprague-Dawley rat at 30 mg/kg, po measured at 0.5 hrs; format: ADME, organism-based; conditions: pancreas and plasma
[30] = molecular target: Receptor tyrosine-protein kinase erbB-3 (Homo sapiens) (UniProt P21860); experiment: Inhibition of partial length wild type human ERBB3 expressed in mammalian expression system at 0.5 uM by KINOMEscan method relative to control
How it was run: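 Competition binding screen (KINOMEscan) at 0.5 μM; primary binding read out as % of control, lower values indicating stronger interaction.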

[31] = tested on: Caco-2; experiment: Growth inhibition of human Caco2 cells after 48 hrs by MTT assay; format: functional; conditions: Caco-2, 48 h; how it was run: as §1
[32] = Thermodynamic equilibrium solubility of compound in water after 5 hrs by shake flask method; format: physicochemical; conditions: read-out: Therm_solubility
[33] = tested on: HOP-62; experiment: Growth inhibition of human HOP62 cells after 48 hrs by MTT assay; format: functional; conditions: HOP-62, 48 h; how it was run: as §1
[34] = tested on: Liver; experiment: Intrinsic clearance in dog liver S9 fraction assessed per mg of protein preincubated for 5 mins followed by NADPH addition measured after 30 mins by LC-MS/MS analysis; format: ADME, tissue-based, Canis lupus familiaris; conditions: s9, 0.5 h
How it was run: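 Intrinsic clearance obtained from substrate disappearance over time, reported per mg protein (microsomes, S9) or per 10^6 cells (hepatocytes).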

[35] = tested on: HCT-116; experiment: Antitumor activity against human HCT116 cells xenografted in CD1 nude mouse assessed as tumor growth inhibition at 25 mg/kg, po qd administered on day 10 to 25 post tumor inoculation; format: functional, organism-based
[36] = Toxicity in po dosed Swiss albino mouse allografted with Swiss mouse EAC administered for 9 day; format: organism-based; conditions: in vivo
[37] = Ionization constant, pKa of compound by UV spectrophotometric analysis; format: physicochemical
[38] = tested on: MIA PaCa-2; experiment: Induction of apoptosis in human MIAPaCa2 cells assessed as chromatin condensation in nuclei after 24 hrs by scanning electron microscopy; format: functional, cell-based
How it was run: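 Cells exposed to different compound concentrations for 24 h on coverslips, fixed in 2.5% glutaraldehyde in 0.1 M phosphate buffer pH 7.2 (4 °C, 24 h), postfixed in 1% OsO4 4 h, ethanol-dehydrated, critical-point dried with HMDS, gold-coated, imaged at 20 kV.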

Sequence of Cytochrome P450 2C9 (P11712 whole entry): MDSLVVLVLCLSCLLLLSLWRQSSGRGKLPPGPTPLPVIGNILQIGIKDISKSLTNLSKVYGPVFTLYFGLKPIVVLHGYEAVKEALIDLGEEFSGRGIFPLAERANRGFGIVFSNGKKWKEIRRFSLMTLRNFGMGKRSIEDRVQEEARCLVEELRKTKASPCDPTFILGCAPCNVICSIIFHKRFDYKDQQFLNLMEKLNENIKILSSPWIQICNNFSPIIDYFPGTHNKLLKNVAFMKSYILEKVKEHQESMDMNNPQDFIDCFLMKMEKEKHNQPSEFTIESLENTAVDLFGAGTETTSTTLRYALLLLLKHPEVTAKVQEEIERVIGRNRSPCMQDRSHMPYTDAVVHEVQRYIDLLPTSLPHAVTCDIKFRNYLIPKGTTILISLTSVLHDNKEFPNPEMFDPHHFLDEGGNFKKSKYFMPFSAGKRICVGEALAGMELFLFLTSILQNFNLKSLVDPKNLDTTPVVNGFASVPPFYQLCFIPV
Sequence of Receptor tyrosine-protein kinase erbB-3 (Homo sapiens) (P21860 whole entry): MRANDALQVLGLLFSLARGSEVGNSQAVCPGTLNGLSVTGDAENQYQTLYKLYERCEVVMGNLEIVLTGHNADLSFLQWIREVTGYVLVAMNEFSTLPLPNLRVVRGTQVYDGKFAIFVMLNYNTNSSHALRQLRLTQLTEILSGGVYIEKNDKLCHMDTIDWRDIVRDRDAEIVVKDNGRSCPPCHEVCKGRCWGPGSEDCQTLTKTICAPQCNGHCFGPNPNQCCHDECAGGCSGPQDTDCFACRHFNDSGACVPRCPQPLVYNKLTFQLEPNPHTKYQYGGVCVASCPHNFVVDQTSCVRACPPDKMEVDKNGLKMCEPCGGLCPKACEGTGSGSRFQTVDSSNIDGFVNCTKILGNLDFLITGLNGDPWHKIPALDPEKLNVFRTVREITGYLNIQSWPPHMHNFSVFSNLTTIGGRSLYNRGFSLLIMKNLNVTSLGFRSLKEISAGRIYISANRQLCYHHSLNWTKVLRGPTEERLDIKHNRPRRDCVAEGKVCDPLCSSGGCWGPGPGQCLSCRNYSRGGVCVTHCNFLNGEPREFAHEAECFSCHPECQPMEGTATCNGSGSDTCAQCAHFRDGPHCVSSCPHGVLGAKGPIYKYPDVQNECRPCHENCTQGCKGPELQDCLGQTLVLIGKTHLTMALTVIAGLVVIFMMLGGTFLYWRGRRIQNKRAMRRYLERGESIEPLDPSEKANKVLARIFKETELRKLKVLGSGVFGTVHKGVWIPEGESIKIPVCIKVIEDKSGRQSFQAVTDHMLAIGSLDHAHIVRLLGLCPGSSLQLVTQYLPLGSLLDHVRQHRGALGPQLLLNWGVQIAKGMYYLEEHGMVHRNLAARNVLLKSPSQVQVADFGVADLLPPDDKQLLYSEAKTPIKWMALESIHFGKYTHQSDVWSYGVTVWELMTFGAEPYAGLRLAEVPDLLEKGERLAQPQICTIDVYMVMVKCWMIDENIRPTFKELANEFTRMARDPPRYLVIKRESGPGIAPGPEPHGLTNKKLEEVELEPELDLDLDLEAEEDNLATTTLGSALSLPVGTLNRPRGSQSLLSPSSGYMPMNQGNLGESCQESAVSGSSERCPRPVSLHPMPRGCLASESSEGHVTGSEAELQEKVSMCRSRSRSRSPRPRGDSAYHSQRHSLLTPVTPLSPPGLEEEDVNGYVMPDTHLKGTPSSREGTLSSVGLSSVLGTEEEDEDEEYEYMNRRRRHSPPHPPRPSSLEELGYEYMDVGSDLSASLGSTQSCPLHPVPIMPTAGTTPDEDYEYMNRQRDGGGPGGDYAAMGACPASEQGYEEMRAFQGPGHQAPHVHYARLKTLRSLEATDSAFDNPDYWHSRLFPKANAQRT

In the case of `CN1CC[C@H](c2c(O)cc(O)c3c(=O)cc(/C=C/c4c(Cl)cccc4Cl)oc23)[C@H](O)C1`, the GI50 [1] is reported as 0.9 µM, the half-life [2] is reported as 0.933 h and the half-life [3] is reported as 5.46 h. The Activity [4] was “Non-Toxic”, the half-life [5] was 3.23 h and the half-life at 100 µM [6] was 0.417 h. For the same molecule, the Papp A→B at 1.5 h [7] was 2.1 ×10⁻⁶ cm/s, the Cmax [8] was 670 to 1290 nM and the solubility thermodynamic at 5 h [9] was 2.29 µg/mL (≈ 4.95 µM). The Ratio [10] was 4, the Activity [11] was “Non-Toxic” and the Activity [12] was 1.9%. For the same molecule, the Kp at 1 h [13] was 4.1, the Drug uptake [14] was “Active” and the IC50 [15] was 0.138 µM. The GI50 [16] was 0.5 µM, the LD50 [17] was 1000 mg/kg and the GI50 [18] was 4 µM. The TGI [19] was “inactive”, the logD [20] was 1.65 and the TDI [21] was “Not Active”. For the same molecule, the Activity [22] was “Non-Toxic”, the microsomal CLint at 100 µM [23] was under 13 µL/min/mg and the Kp at 0.5 h [24] was 14.2. For the same molecule, the Tmax [25] was 1 h, the Activity [26] was “Non-Toxic” and the AUC(0-t) [27] was 4.5 µM·h. The half-life [28] was 5.16 h, the Kp at 0.5 h [29] was 5.3 and the inhibition [30] was over 98%. For the same molecule, the GI50 [31] was 7 µM, the solubility thermodynamic at 5 h [32] was 20.3 µg/mL (≈ 43.9 µM) and the GI50 [33] was 7 µM. The CLint [34] was 12 µL/min/mg, the TGI [35] was “inactive” and the MTD at 216 h [36] was 100 mg/kg. The pKa [37] was 5.4 and the Activity [38] was “Active”.
